{"source": "ChEMBL document CHEMBL1140469", "about": "“Novel, potent THC/anandamide (hybrid) analogs” (Bioorg Med Chem, 2007)", "data": [{"test_system": "Mus musculus", "assay": "Hypothermic activity in mouse assessed as change in rectal temperature at 30 mg/kg, iv after 4 mins", "format": "functional", "summary_of_the_method": "(§1)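 A separate group of mice had rectal temperature taken by thermistor probe inserted 25 mm, before and 4 min after iv dosing in ethanol:emulphor:saline 1:1:18. Change is the pre minus post difference. ED50 from regression against log dose, in µmol/kg; otherwise maximal change given with its dose. Maximum dose 30 mg/kg.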", "units": {"Activity": "°C"}, "values": [{"smiles": "CCCCCCC(C)(C)c1ccccc1/C=C\\C/C=C\\C/C=C\\CCCC(=O)N[C@H](C)CO", "Activity": -0.87}, {"smiles": "CCCCCCC(C)(C)c1ccc(OCC/C=C\\C/C=C\\CCCC(=O)N[C@H](C)CO)cc1", "Activity": -0.5}, {"smiles": "CCCCCCC(C)(C)c1cccc(OCC/C=C\\C/C=C\\C/C=C\\CCCC(=O)N[C@H](C)CO)c1", "Activity": -0.9}]}, {"test_system": "Mus musculus", "assay": "Antinociceptive activity in iv dosed mouse by tail filck test", "format": "functional", "summary_of_the_method": "(§2)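 Mouse tail flick to radiant heat from bright light, 10-s cutoff. Baseline latency taken, then iv tail-vein dosing in ethanol:emulphor:saline 1:1:18, 0.1 mL/10 g. Retested 4 min later. Result expressed as %MPE, 6 mice/dose. ED50 from least-squares linear regression against log dose, in µmol/kg. Doses above 30 mg/kg not given.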", "units": {"ED50": "µmol/kg"}, "values": [{"smiles": "C[C@H](CO)NC(=O)CCC/C=C\\C/C=C\\CCOc1cccc(C(C)(C)CCCCBr)c1", "ED50": 0.8}, {"smiles": "C[C@H](CO)NC(=O)CCC/C=C\\C/C=C\\CCOc1cccc(C(C)(C)CCCCO)c1", "ED50": 0.6}, {"smiles": "C[C@H](CO)NC(=O)CCC/C=C\\C/C=C\\CCOc1cccc(C(C)(C)CCCCN=[N+]=[N-])c1", "ED50": 0.2}, {"smiles": "CCCCCCC(C)(C)c1cccc(OCC/C=C\\C/C=C\\CCCC(=O)N[C@H](C)CO)c1", "ED50": 8.45}]}, {"test_system": "Mus musculus", "assay": "Induction of ring immobility in iv dosed mouse", "format": "functional", "summary_of_the_method": "(§3)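 Right after the temperature reading, iv-dosed mice (ethanol:emulphor:saline 1:1:18) were placed on a 5.5-cm ring set 16 cm high. Time spent motionless over 5 min was recorded. ED50 from regression against log dose, in µmol/kg; otherwise maximal effect given with its dose. Maximum dose 30 mg/kg.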", "units": {"ED50": "µmol/kg"}, "values": [{"smiles": "C[C@H](CO)NC(=O)CCC/C=C\\C/C=C\\CCOc1cccc(C(C)(C)CCCCBr)c1", "ED50": 1.4}, {"smiles": "C[C@H](CO)NC(=O)CCC/C=C\\C/C=C\\CCOc1cccc(C(C)(C)CCCCO)c1", "ED50": 0.7}, {"smiles": "C[C@H](CO)NC(=O)CCC/C=C\\C/C=C\\CCOc1cccc(C(C)(C)CCCCN=[N+]=[N-])c1", "ED50": 0.3}, {"smiles": "CCCCCCC(C)(C)c1ccccc1/C=C\\C/C=C\\C/C=C\\CCCC(=O)N[C@H](C)CO", "ED50": 27.7}, {"smiles": "CCCCCCC(C)(C)c1cccc(OCC/C=C\\C/C=C\\CCCC(=O)N[C@H](C)CO)c1", "ED50": 9.66}]}, {"target": "Cannabinoid receptor 1 (Homo sapiens, UniProt P21554)", "sequence (P21554 whole entry)": "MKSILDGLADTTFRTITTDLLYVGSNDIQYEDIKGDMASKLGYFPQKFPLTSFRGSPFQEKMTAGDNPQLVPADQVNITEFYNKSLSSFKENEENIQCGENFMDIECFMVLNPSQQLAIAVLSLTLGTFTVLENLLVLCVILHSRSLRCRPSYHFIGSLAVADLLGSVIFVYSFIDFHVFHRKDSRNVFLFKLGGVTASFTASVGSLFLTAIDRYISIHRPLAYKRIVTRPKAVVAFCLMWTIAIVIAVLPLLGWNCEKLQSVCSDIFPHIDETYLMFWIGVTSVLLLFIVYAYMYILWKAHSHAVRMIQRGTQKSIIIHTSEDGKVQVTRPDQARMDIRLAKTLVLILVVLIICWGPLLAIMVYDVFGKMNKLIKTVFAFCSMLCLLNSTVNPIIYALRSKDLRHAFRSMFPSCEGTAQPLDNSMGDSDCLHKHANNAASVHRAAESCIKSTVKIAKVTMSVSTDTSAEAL", "assay": "Displacement of [3H]CP-55940 from human CB1 receptor expressed in HEK293 cells", "format": "cell-based", "summary_of_the_method": "(§4)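 Membranes (50 µg) from HEK-293 cells stably expressing human CB1 (DMEM, 10% FBS) or CHO cells stably expressing human CB2 (DMEM, 10% FCS). Incubated with 0.5 nM [3H]CP55,940 and test compound (1 nM–10 µM) in buffer with BSA 5 mg/mL, 1 h at 30 °C. Filtration, scintillation counting. Ki from displacement data; three experiments in triplicate.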", "units": {"Ki": "nM"}, "values": [{"smiles": "C[C@H](CO)NC(=O)CCC/C=C\\C/C=C\\CCOc1cccc(C(C)(C)CCCCBr)c1", "Ki": 8.87}, {"smiles": "C[C@H](CO)NC(=O)CCC/C=C\\C/C=C\\CCOc1cccc(C(C)(C)CCCCO)c1", "Ki": 79}, {"smiles": "C[C@H](CO)NC(=O)CCC/C=C\\C/C=C\\CCOc1cccc(C(C)(C)CCCCN=[N+]=[N-])c1", "Ki": 2.74}, {"smiles": "CCCCCCC(C)(C)c1ccccc1/C=C\\C/C=C\\C/C=C\\CCCC(=O)N[C@H](C)CO", "Ki": 86.3}, {"smiles": "CCCCCCC(C)(C)c1ccc(OCC/C=C\\C/C=C\\CCCC(=O)N[C@H](C)CO)cc1", "Ki": 195}, {"smiles": "CCCCCCC(C)(C)c1cccc(OCC/C=C\\C/C=C\\C/C=C\\CCCC(=O)N[C@H](C)CO)c1", "Ki": 131}, {"smiles": "CCCCCCC(C)(C)c1cccc(OCC/C=C\\C/C=C\\CCCC(=O)N[C@H](C)CO)c1", "Ki": 8.55}]}, {"test_system": "Mus musculus", "assay": "Antinociceptive activity in mouse at 30 mg/kg, iv by tail filck test", "format": "functional", "summary_of_the_method": "as §2", "units": {"Activity": "%"}, "values": [{"smiles": "CCCCCCC(C)(C)c1ccccc1/C=C\\C/C=C\\C/C=C\\CCCC(=O)N[C@H](C)CO", "Activity": 50}, {"smiles": "CCCCCCC(C)(C)c1ccc(OCC/C=C\\C/C=C\\CCCC(=O)N[C@H](C)CO)cc1", "Activity": 30.7}, {"smiles": "CCCCCCC(C)(C)c1cccc(OCC/C=C\\C/C=C\\C/C=C\\CCCC(=O)N[C@H](C)CO)c1", "Activity": 61}]}, {"target": "Cannabinoid receptor 2 (Homo sapiens, UniProt P34972)", "sequence (P34972 whole entry)": "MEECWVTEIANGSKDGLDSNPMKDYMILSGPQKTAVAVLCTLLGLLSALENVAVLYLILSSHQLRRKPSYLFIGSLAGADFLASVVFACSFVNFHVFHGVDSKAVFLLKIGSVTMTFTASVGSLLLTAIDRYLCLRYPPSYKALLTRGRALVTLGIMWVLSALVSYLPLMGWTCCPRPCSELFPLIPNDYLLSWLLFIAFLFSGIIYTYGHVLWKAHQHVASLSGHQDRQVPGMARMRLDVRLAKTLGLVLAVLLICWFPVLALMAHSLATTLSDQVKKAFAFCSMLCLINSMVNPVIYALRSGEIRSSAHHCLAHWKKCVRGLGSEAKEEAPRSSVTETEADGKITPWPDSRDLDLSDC", "assay": "Displacement of [3H]CP-55940 from human CB2 receptor expressed in CHO cells", "format": "cell-based", "summary_of_the_method": "as §4", "units": {"Ki": "nM"}, "values": [{"smiles": "C[C@H](CO)NC(=O)CCC/C=C\\C/C=C\\CCOc1cccc(C(C)(C)CCCCBr)c1", "Ki": 7.46}, {"smiles": "C[C@H](CO)NC(=O)CCC/C=C\\C/C=C\\CCOc1cccc(C(C)(C)CCCCO)c1", "Ki": 10.9}, {"smiles": "C[C@H](CO)NC(=O)CCC/C=C\\C/C=C\\CCOc1cccc(C(C)(C)CCCCN=[N+]=[N-])c1", "Ki": 2.52}, {"smiles": "CCCCCCC(C)(C)c1ccccc1/C=C\\C/C=C\\C/C=C\\CCCC(=O)N[C@H](C)CO", "Ki": 257}, {"smiles": "CCCCCCC(C)(C)c1ccc(OCC/C=C\\C/C=C\\CCCC(=O)N[C@H](C)CO)cc1", "Ki": 78.2}, {"smiles": "CCCCCCC(C)(C)c1cccc(OCC/C=C\\C/C=C\\C/C=C\\CCCC(=O)N[C@H](C)CO)c1", "Ki": 189}, {"smiles": "CCCCCCC(C)(C)c1cccc(OCC/C=C\\C/C=C\\CCCC(=O)N[C@H](C)CO)c1", "Ki": 21.5}]}, {"test_system": "Mus musculus", "assay": "Hypothermic activity in iv dosed mouse assessed as change in rectal temperature after 4 mins", "format": "functional", "summary_of_the_method": "as §1", "units": {"ED50": "µmol/kg"}, "values": [{"smiles": "C[C@H](CO)NC(=O)CCC/C=C\\C/C=C\\CCOc1cccc(C(C)(C)CCCCBr)c1", "ED50": 2.1}, {"smiles": "C[C@H](CO)NC(=O)CCC/C=C\\C/C=C\\CCOc1cccc(C(C)(C)CCCCO)c1", "ED50": 2.8}, {"smiles": "C[C@H](CO)NC(=O)CCC/C=C\\C/C=C\\CCOc1cccc(C(C)(C)CCCCN=[N+]=[N-])c1", "ED50": 1.95}, {"smiles": "CCCCCCC(C)(C)c1cccc(OCC/C=C\\C/C=C\\CCCC(=O)N[C@H](C)CO)c1", "ED50": 7.8}]}, {"test_system": "Mus musculus", "assay": "Suppression of spontaneous activity in mouse at 30 mg/kg, iv", "format": "functional", "summary_of_the_method": "(§5)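 Mice dosed iv in ethanol:emulphor:saline 1:1:18. After the 4-min tail-flick retest, each mouse spent 10 min in a photocell cage where beam interruptions were counted. Activity expressed as % of vehicle group, 6 mice/dose. ED50 from regression against log dose, in µmol/kg. Maximum dose 30 mg/kg.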", "units": {"Activity": "%"}, "values": [{"smiles": "CCCCCCC(C)(C)c1ccc(OCC/C=C\\C/C=C\\CCCC(=O)N[C@H](C)CO)cc1", "Activity": 44.9}, {"smiles": "CCCCCCC(C)(C)c1cccc(OCC/C=C\\C/C=C\\C/C=C\\CCCC(=O)N[C@H](C)CO)c1", "Activity": 55}]}, {"test_system": "Mus musculus", "assay": "Suppression of spontaneous activity in iv dosed mouse", "format": "functional", "summary_of_the_method": "as §5", "units": {"ED50": "µmol/kg"}, "values": [{"smiles": "C[C@H](CO)NC(=O)CCC/C=C\\C/C=C\\CCOc1cccc(C(C)(C)CCCCBr)c1", "ED50": 0.7}, {"smiles": "C[C@H](CO)NC(=O)CCC/C=C\\C/C=C\\CCOc1cccc(C(C)(C)CCCCO)c1", "ED50": 1.1}, {"smiles": "C[C@H](CO)NC(=O)CCC/C=C\\C/C=C\\CCOc1cccc(C(C)(C)CCCCN=[N+]=[N-])c1", "ED50": 0.2}, {"smiles": "CCCCCCC(C)(C)c1ccccc1/C=C\\C/C=C\\C/C=C\\CCCC(=O)N[C@H](C)CO", "ED50": 25.7}, {"smiles": "CCCCCCC(C)(C)c1cccc(OCC/C=C\\C/C=C\\CCCC(=O)N[C@H](C)CO)c1", "ED50": 3.73}]}, {"test_system": "Mus musculus", "assay": "Induction of ring immobility in mouse at 30 mg/kg, iv", "format": "functional", "summary_of_the_method": "as §3", "units": {"Activity": "%"}, "values": [{"smiles": "CCCCCCC(C)(C)c1ccc(OCC/C=C\\C/C=C\\CCCC(=O)N[C@H](C)CO)cc1", "Activity": 13.4}, {"smiles": "CCCCCCC(C)(C)c1cccc(OCC/C=C\\C/C=C\\C/C=C\\CCCC(=O)N[C@H](C)CO)c1", "Activity": 22}]}]}
